Activity and IC50 data for 3 molecules are collected here from ChEMBL document CHEMBL1166015, “Design, synthesis, and docking of highly hypolipidemic agents: Schizosaccharomyces pombe as a new model for evaluating alpha-asarone-based HMG-CoA reductase inhibitors” (Bioorg Med Chem, 2010).

Assay [1] has as its system Mus musculus. Nature of the assay: Hypolipidemic activity in high cholesterol diet fed ICR mouse assessed as reduction of total cholesterol level at 100 mg/kg/day, ip after 12 hrs of last cholesterol challenge relative to control. Type of assay: functional. Also on record: scale not given: the % may be the effect or the level left. To be noted: route intraperitoneal. The method, boiled down:
(§1)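 Male ICR mice (24–27 g), six per group, were fed a high-cholesterol diet ad libitum for 6 days (1.0% cholesterol, 0.5% sodium cholate, 5% butter, 30% sucrose, 10% casein, 53.5% chow). Basal-diet mice served as controls. Dosing was 5 mL/kg and solutions were made fresh. Mice were fasted 12 h before sacrifice and bled periorbitally. Serum TC, HDL-C and TG were read on an analyzer, with LDL-C by Friedewald.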

Assay [2] concerns Mus musculus. Description: Hypolipidemic activity in ICR mouse assessed as decrease in Tyloxapol-induced HDL-cholesterol level at 100 mg/kg, ip administered 1 hr before Tyloxapol challenge and 22, 48 hrs after Tyloxapol challenge measured after 22 hrs relative to control. Type of assay: functional. Set-up: scale not given: the % may be the effect or the level left. The conditions noted are these: route intraperitoneal. The method, boiled down: (§2)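 Male ICR mice (24–27 g), groups of six. Hyperlipidemia induced by ip Tyloxapol (Triton WR 1339) 400 mg/kg in water. Drug given at 5 mL/kg 1 h before and 22 and 48 h after injection; vehicle controls. Blood drawn 22 h post-injection by periorbital bleeding. Serum total cholesterol, HDL-C and triglycerides measured on an automatic analyzer; LDL-C by the Friedewald equation. Values are % of the Tyloxapol group, mean ± SE.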

For assay [3], the system named is Mus musculus. Nature of the assay: Hypolipidemic activity in high cholesterol diet fed ICR mouse assessed as reduction of LDL cholesterol level at 50 mg/kg/day, po after 12 hrs of last cholesterol challenge relative to control. Set-up: scale not given: the % may be the effect or the level left.
Assay [4] concerns Mus musculus. Nature of the assay: Hypolipidemic activity in high cholesterol diet fed ICR mouse assessed as reduction of HDL cholesterol level at 50 mg/kg/day, po after 12 hrs of last cholesterol challenge relative to control. Set-up: scale not given: the % may be the effect or the level left.
For assay [5], the system named is Mus musculus. Description: Hypolipidemic activity in high cholesterol diet fed ICR mouse assessed as reduction of LDL cholesterol level at 100 mg/kg/day, po after 12 hrs of last cholesterol challenge relative to control. Set-up: scale not given: the % may be the effect or the level left.
Assay [6] concerns Mus musculus. Description: Hypolipidemic activity in ICR mouse assessed as decrease in Tyloxapol-induced HDL-cholesterol level at 50 mg/kg, ip administered 1 hr before Tyloxapol challenge and 22, 48 hrs after Tyloxapol challenge measured after 22 hrs relative to control. Type of assay: functional. Also on record: scale not given: the % may be the effect or the level left. The conditions noted are these: route oral, in the assay text read “po administered” for “ip administered”. The method, boiled down:
as §2

Assay [7] concerns Mus musculus. Description: Hypolipidemic activity in ICR mouse assessed as decrease in Tyloxapol-induced triglyceride level at 50 mg/kg, ip administered 1 hr before Tyloxapol challenge and 22, 48 hrs after Tyloxapol challenge measured after 22 hrs relative to control. Type of assay: functional. Set-up: scale not given: the % may be the effect or the level left. To be noted: route intraperitoneal. The gist of the method: as §2

Assay [8] concerns Mus musculus. Description: Hypolipidemic activity in ICR mouse assessed as decrease in Tyloxapol-induced total cholesterol level at 100 mg/kg, ip administered 1 hr before Tyloxapol challenge and 22, 48 hrs after Tyloxapol challenge measured after 22 hrs relative to control. The class given is functional. Set-up: scale not given: the % may be the effect or the level left. To be noted: route oral, in the assay text read “po administered” for “ip administered”. The method, boiled down:
as §2

In assay [9] the test system is Mus musculus. Nature of the assay: Hypolipidemic activity in high cholesterol diet fed ICR mouse assessed as reduction of triglyceride level at 100 mg/kg/day, po after 12 hrs of last cholesterol challenge relative to control. Also on record: scale not given: the % may be the effect or the level left.
The subject of assay [10] is Mus musculus. Nature of the assay: Hypolipidemic activity in ICR mouse assessed as decrease in Tyloxapol-induced triglyceride level at 100 mg/kg, ip administered 1 hr before Tyloxapol challenge and 22, 48 hrs after Tyloxapol challenge measured after 22 hrs relative to control. To be noted: route intraperitoneal. Set-up: scale not given: the % may be the effect or the level left. Type of assay: functional. The method, boiled down: as §2

For assay [11], the system named is Mus musculus. Description: Hypolipidemic activity in high cholesterol diet fed ICR mouse assessed as reduction of HDL cholesterol level at 100 mg/kg/day, po after 12 hrs of last cholesterol challenge relative to control. Set-up: scale not given: the % may be the effect or the level left.
Assay [12] has as its system Mus musculus. Description: Hypolipidemic activity in ICR mouse assessed as decrease in Tyloxapol-induced total cholesterol level at 50 mg/kg, ip administered 1 hr before Tyloxapol challenge and 22, 48 hrs after Tyloxapol challenge measured after 22 hrs relative to control. Type of assay: functional. Also on record: scale not given: the % may be the effect or the level left. The conditions noted are these: route oral, in the assay text read “po administered” for “ip administered”. The method, boiled down: as §2

In assay [13] the test system is Mus musculus. Nature of the assay: Hypolipidemic activity in high cholesterol diet fed ICR mouse assessed as reduction of total cholesterol level at 50 mg/kg, ip after 12 hrs of last cholesterol challenge relative to control. Type of assay: functional. Also on record: scale not given: the % may be the effect or the level left. To be noted: route intraperitoneal. The gist of the method: as §1

Assay [14] relates to Mus musculus. Nature of the assay: Hypolipidemic activity in ICR mouse assessed as decrease in Tyloxapol-induced LDL-cholesterol level at 50 mg/kg, ip administered 1 hr before Tyloxapol challenge and 22, 48 hrs after Tyloxapol challenge measured after 22 hrs relative to control. Type of assay: functional. Set-up: scale not given: the % may be the effect or the level left. The conditions noted are these: route oral, in the assay text read “po administered” for “ip administered”. The method, boiled down:
as §2

The test system of assay [15] is Mus musculus. Description: Hypolipidemic activity in ICR mouse assessed as decrease in Tyloxapol-induced LDL-cholesterol level at 100 mg/kg, ip administered 1 hr before Tyloxapol challenge and 22, 48 hrs after Tyloxapol challenge measured after 22 hrs relative to control. Type of assay: functional. Also on record: scale not given: the % may be the effect or the level left. The conditions noted are these: route oral, in the assay text read “po administered” for “ip administered”. The method, boiled down:
as §2

Assay [16] concerns Mus musculus. Nature of the assay: Hypolipidemic activity in high cholesterol diet fed ICR mouse assessed as reduction of triglyceride level at 50 mg/kg/day, po after 12 hrs of last cholesterol challenge relative to control. Also on record: scale not given: the % may be the effect or the level left.
Assay [17] addresses T1, 3-hydroxy-3-methylglutaryl-coenzyme A reductase (Schizosaccharomyces pombe 972h-, UniProt Q10283).
T1 sequence (Q10283 whole entry): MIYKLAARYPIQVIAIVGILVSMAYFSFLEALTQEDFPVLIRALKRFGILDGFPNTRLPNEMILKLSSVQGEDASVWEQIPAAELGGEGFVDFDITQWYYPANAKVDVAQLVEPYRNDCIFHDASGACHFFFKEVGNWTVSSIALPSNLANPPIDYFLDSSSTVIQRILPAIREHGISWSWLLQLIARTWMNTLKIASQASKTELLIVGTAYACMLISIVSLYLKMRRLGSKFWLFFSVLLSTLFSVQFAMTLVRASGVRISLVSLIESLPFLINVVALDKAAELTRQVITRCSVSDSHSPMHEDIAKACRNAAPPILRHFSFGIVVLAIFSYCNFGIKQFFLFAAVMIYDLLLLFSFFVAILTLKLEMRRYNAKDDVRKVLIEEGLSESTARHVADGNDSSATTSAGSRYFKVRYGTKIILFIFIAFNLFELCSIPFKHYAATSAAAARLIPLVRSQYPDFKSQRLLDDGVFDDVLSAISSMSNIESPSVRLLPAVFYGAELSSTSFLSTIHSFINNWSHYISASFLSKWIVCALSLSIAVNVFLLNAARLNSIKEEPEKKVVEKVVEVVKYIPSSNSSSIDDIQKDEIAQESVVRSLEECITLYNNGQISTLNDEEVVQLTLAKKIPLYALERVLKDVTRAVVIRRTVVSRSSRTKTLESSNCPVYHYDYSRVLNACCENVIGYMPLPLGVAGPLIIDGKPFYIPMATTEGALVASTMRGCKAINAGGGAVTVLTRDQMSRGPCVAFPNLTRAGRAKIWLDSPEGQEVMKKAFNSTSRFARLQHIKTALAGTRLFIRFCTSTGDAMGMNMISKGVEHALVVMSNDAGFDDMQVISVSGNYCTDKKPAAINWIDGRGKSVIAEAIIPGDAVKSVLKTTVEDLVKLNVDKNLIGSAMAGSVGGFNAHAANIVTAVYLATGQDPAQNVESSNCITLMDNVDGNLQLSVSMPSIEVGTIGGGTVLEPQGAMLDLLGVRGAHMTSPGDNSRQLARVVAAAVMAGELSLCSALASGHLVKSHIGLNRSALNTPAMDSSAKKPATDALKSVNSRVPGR
Description: Inhibition of Schizosaccharomyces pombe HMG-CoA reductase by spectrophotometry. To be noted: read-out: IC50. The gist of the method: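 Membrane HMGR partially purified from S. pombe 972 h (YPD, 28 °C, 48 h) via centrifugation, Triton X-100 solubilization, 65 °C heat step, ammonium sulfate and calcium phosphate gel. Enzyme activated 37 °C 30 min, pre-incubated with compound (DMSO stocks 1–5 mM) 30 min at 37 °C. Assay: 200 µg enzyme, 0.13 mM HMG-CoA, 50 mM Tris-HCl pH 7.5; started with 0.13 mM NADPH; A340 decrease over 2 min; triplicate; IC50 derived.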

As a reminder, the IC50 is the concentration at which inhibition is half-maximal. `CCCc1cc(OC)c(OCC(=O)OC)cc1O`: the Activity in assay [1] is given as -74.14%; in [2] it was -25.03%; in assay [3] it was -28.88%; in assay [4] it was -18.89%; in [5], -41.81%; in assay [6], -29.15%. The Activity in assay [7] is recorded as -38.63%; in [8], -68.42%; in assay [9], -55.91%; in [10] it was -47.07%; in assay [11], -13.45%; in assay [12], -68.32%. Further, the Activity is reported as -53.34% in [13], -28.94% in assay [14], -23.15% in assay [15] and -68.42% in assay [16]. The IC50 in [17] was determined as 66.5 µM.

Regarding `CCCc1cc(OC)c(OCC(=O)OC)cc1N`, the Activity in assay [1] is -49.47%; in assay [2], -26.23%; in assay [3] it was -41.1%; in [4], -36.04%; in assay [5], -31.54%; in assay [6] it was -11.21%. In addition, the Activity is -15.45% in assay [7]; -59.67% in assay [8]; -24.98% in assay [9]; -22.14% in [10]; -39.58% in assay [11]; -69.1% in [12]. Further, the Activity is -41.4% in assay [13], -24.22% in assay [14], -37.31% in assay [15] and -12.22% in assay [16]. In addition, in assay [17], the IC50 amounted to 92.9 µM.

In the case of `CCCc1cc(OC)c(OCC(=O)O)cc1[N+](=O)[O-]`, the Activity in assay [1] is listed as -50.22%; in [2], -20.86%; in [3], -41.1%; in assay [4], -79.36%; in assay [5] it was -28.88%; in [6], -21.86%. Besides, the Activity in assay [7] was -10.09%; in assay [8], -59.67%; in assay [9], -47.72%; in [10], -25.11%; in [11] it was -55.62%; in assay [12], -51.59%. Besides, the Activity was -47.12% in [13], -40.34% in assay [14], -44.61% in assay [15] and -49.21% in assay [16]. Besides, the IC50 in assay [17] was determined as 135 µM.
